ChEMBL document CHEMBL1138564, “Microwave-induced synthesis and anti-microbial activities of 7,10,11,12-tetrahydrobenzo[c]acridin-8(9H)-one derivatives” (2009)
Converted amounts (≈) assume the structure as drawn. The source made the active and inactive calls. The rule behind the calls is not given here.

What was measured:
Aspergillus niger [1] = assay: Antimicrobial activity against Aspergillus niger NCIM 1196 at 1000 ug/disk after 72 hrs by disk diffusion method
Klebsiella aerogenes [2] = assay: Antimicrobial activity against Klebsiella aerogenes NCIM 2239 after 24 hrs by serial dilution method; type: functional; settings: NCIM 2239, 24 h
Method in brief: (§1)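 Broth dilution MIC in nutrient broth, run only for organisms found sensitive in disc diffusion. Compounds are two-fold serially diluted in 1 ml sterile broth per tube, spanning 3.9 to 1000. Inoculated tubes are incubated at 37 °C for 24 h.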

Rhodotorula mucilaginosa [3] = assay: Antimicrobial activity against Rhodotorula rubra NCIM 3174 after 72 hrs by serial dilution method; type: functional; settings: NCIM 3174, 72 h
Method in brief: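 MIC by broth dilution in Sabouraud's dextrose broth, run only on fungi found sensitive in the disc assay. Twofold serial dilutions were made in 1 ml broth per tube, covering 3.9 to 1000. Inoculated tubes were incubated at 27 °C for 72 h.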

Aliivibrio fischeri = assay: Antimicrobial activity against Vibrio fischeri NCIM 2154 at 1000 ug/disk after 24 hrs by disk diffusion method; type: functional; settings: NCIM 2154, 24 h, read-out: DIZ
Method in brief: (§2)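 Disc diffusion. 100 µl of bacterial suspension at 10⁸ CFU/ml was spread on Mueller–Hinton agar. Discs loaded with test compound dissolved in DMSO were placed on the lawn, with a DMSO-only disc as negative control. Plates were incubated at 37 °C for 24 h, and the inhibition zone diameter was measured.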

Salmonella typhimurium [4] = assay: Antimicrobial activity against Salmonella Typhimurium NCIM 2501 after 24 hrs by serial dilution method; type: functional, Salmonella enterica subsp. enterica serovar Typhimurium; settings: Salmonella enterica, NCIM 2501, 24 h
Aspergillus parasiticus = assay: Antimicrobial activity against Aspergillus parasiticus NCIM 904 at 1000 ug/disk after 72 hrs by disk diffusion method; type: functional; settings: NCIM 904, 72 h, read-out: DIZ
Method in brief: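 Disc diffusion on Sabouraud's dextrose agar. 100 µl of fungal suspension at 10⁶ CFU/ml is spread on the plate. Discs carry test compounds at two loadings in DMSO; DMSO alone is the negative control. Clotrimazole disc is the positive reference. Plates are incubated at 27 °C for 72 h, and the zone of inhibition diameter is measured.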

Pseudomonas aeruginosa [5] = assay: Antimicrobial activity against Pseudomonas aeruginosa NCIM 2200 at 1000 ug/disk after 24 hrs by disk diffusion method; type: functional; settings: for zone of inhibition at 1000 µg/disc: NCIM 2200, 24 h, read-out: DIZ
Method in brief: (§3)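 Disc diffusion on Mueller–Hinton agar. 100 µl of bacterial suspension at 10⁸ CFU/ml is spread on the plate. Discs carry test compounds at two loadings, dissolved in DMSO; DMSO alone serves as negative control. Ofloxacin disc is the positive reference. Plates are incubated at 37 °C for 24 h, and the inhibition zone diameter is measured.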

Salmonella typhimurium [6] = assay: Antimicrobial activity against Salmonella Typhimurium NCIM 2501 at 500 ug/disk after 24 hrs by disk diffusion method; type: functional, Salmonella enterica subsp. enterica serovar Typhimurium; settings: for zone of inhibition at 500 µg/disc: Salmonella enterica, NCIM 2501, 24 h, read-out: DIZ; for diameter of the inhibition zone (DIZ): Salmonella enterica subsp. enterica serovar Typhimurium
Method in brief: as §2

Klebsiella aerogenes [7] = assay: Antimicrobial activity against Klebsiella aerogenes NCIM 2239 at 1000 ug/disk after 24 hrs by disk diffusion method; type: functional; settings: for zone of inhibition at 1000 µg/disc: NCIM 2239, 24 h, read-out: DIZ
Method in brief: as §3

Bacillus subtilis [8] = assay: Antimicrobial activity against Bacillus subtilis NCIM 2063 after 24 hrs by serial dilution method; type: functional; settings: NCIM 2063, 24 h
Method in brief: as §1

Rhodotorula mucilaginosa [9] = assay: Antimicrobial activity against Rhodotorula rubra NCIM 3174 at 1000 ug/disk after 72 hrs by disk diffusion method; type: functional; settings: NCIM 3174, 72 h, read-out: DIZ
Method in brief: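 Fungal disc diffusion. 100 µl of suspension at 10⁶ CFU/ml was spread on Sabouraud's dextrose agar. Discs carrying test compound in DMSO were applied, with a DMSO-only disc as negative control. Plates were incubated at 27 °C for 72 h, and the zone of inhibition diameter was measured.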

Bacillus subtilis [10] = assay: Antimicrobial activity against Bacillus subtilis NCIM 2063 at 1000 ug/disk after 24 hrs by disk diffusion method; type: functional; settings: NCIM 2063, 24 h, read-out: DIZ
Method in brief: as §3

Bacillus cereus = assay: Antimicrobial activity against Bacillus cereus NCIM 2155 after 24 hrs by serial dilution method; type: functional; settings: NCIM 2155, 24 h
Method in brief: as §1

Aspergillus niger [11] = assay: Antimicrobial activity against Aspergillus niger NCIM 1196 at 500 ug/disk after 72 hrs by disk diffusion method
[12] = test system: Rhodococcus corynebacterioides; assay: Antimicrobial activity against Corynebacterium rubrum NCIM 2252 after 24 hrs by serial dilution method; type: functional; settings: Rhodococcoides corynebacterioides, NCIM 2252, 24 h
Method in brief: as §1

Aspergillus fumigatus = assay: Antimicrobial activity against Aspergillus fumigatus NCIM 902 after 72 hrs by serial dilution method; type: functional; settings: NCIM 902, 72 h
Method in brief: (§4)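 MIC by broth dilution in Sabouraud's dextrose broth, only for fungi sensitive in disc diffusion. Two-fold serial dilutions of compounds are made in 1 ml broth per tube, range 3.9 to 1000. Inoculated tubes are incubated at 27 °C for 72 h.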

Penicillium chrysogenum = assay: Antimicrobial activity against Penicillium chrysogenum NCIM 707 after 72 hrs by serial dilution method; type: functional; settings: NCIM 707, 72 h
Method in brief: as §4

Pseudomonas aeruginosa [13] = assay: Antimicrobial activity against Pseudomonas aeruginosa NCIM 2200 after 24 hrs by serial dilution method; type: functional; settings: NCIM 2200, 24 h
Method in brief: as §1

Lipomyces lipofer = assay: Antimicrobial activity against Lipomyces lipofer NCIM 3252 after 72 hrs by serial dilution method; type: functional; settings: NCIM 3252, 72 h
Method in brief: as §4

Staphylococcus = assay: Antimicrobial activity against Staphylococcus albus NCIM 2178 after 24 hrs by serial dilution method; type: functional; settings: NCIM 2178, 24 h
Proteus vulgaris = assay: Antimicrobial activity against Proteus vulgaris NCIM 2027 after 24 hrs by serial dilution method; type: functional; settings: NCIM 2027, 24 h
Method in brief: as §1

SMILES	diameter of the inhibition zone (DIZ) (Aspergillus niger [1])	MIC (Klebsiella aerogenes [2]) [µg/mL]	MIC (Rhodotorula mucilaginosa [3]) [µg/mL]	zone of inhibition at 1000 µg/disc (Aliivibrio fischeri) [mm]	MIC (Salmonella typhimurium [4]) [µg/mL]	zone of inhibition at 1000 µg/disc (Aspergillus parasiticus) [mm]	diameter of the inhibition zone (DIZ) (Pseudomonas aeruginosa [5])	zone of inhibition at 500 µg/disc (Salmonella typhimurium [6]) [mm]	zone of inhibition at 1000 µg/disc (Klebsiella aerogenes [7]) [mm]	MIC (Bacillus subtilis [8]) [µg/mL]	zone of inhibition at 1000 µg/disc (Rhodotorula mucilaginosa [9]) [mm]	zone of inhibition at 1000 µg/disc (Bacillus subtilis [10]) [mm]	MIC (Bacillus cereus) [µg/mL]	diameter of the inhibition zone (DIZ) (Aspergillus niger [11])	MIC [12] [µg/mL]	MIC (Aspergillus fumigatus) [µg/mL]	MIC (Lipomyces lipofer) [µg/mL]	also measured
CC1(C)CC(=O)C2=C(C1)Nc1c(ccc3ccccc13)C2c1ccccc1O (centres undefined)	inactive	62.5 (≈ 169 µM)	7.8 (≈ 21.1 µM)	8	31.2 (≈ 84.4 µM)	16	inactive	10	10	62.5 (≈ 169 µM)	14	9	62.5 (≈ 169 µM)	inactive	–	–	–	–
O=C1CCCC2=C1C(c1cccc(Cl)c1)c1ccc3ccccc3c1N2 (centres undefined)	inactive	125 (≈ 347 µM)	62.5 (≈ 174 µM)	10	–	13	inactive	–	9	31.2 (≈ 86.7 µM)	10	11	–	inactive	125 (≈ 347 µM)	31.2 (≈ 86.7 µM)	–	diameter of the inhibition zone (DIZ) (Salmonella typhimurium [6]): inactive
CC1(C)CC(=O)C2=C(C1)Nc1c(ccc3ccccc13)C2c1cccc([N+](=O)[O-])c1 (centres undefined)	inactive	31.2 (≈ 78.3 µM)	7.8 (≈ 19.6 µM)	10	15.6 (≈ 39.2 µM)	16	–	10	11	31.2 (≈ 78.3 µM)	15	11	15.6 (≈ 39.2 µM)	inactive	125 (≈ 314 µM)	62.5 (≈ 157 µM)	62.5 (≈ 157 µM)	MIC (Penicillium chrysogenum): 62.5 µg/mL (≈ 157 µM); MIC (Pseudomonas aeruginosa [13]): 125 µg/mL (≈ 314 µM); MIC (Staphylococcus): 125 µg/mL (≈ 314 µM); zone of inhibition at 1000 µg/disc (Pseudomonas aeruginosa [5]): 8 mm; MIC (Proteus vulgaris): 125 µg/mL (≈ 314 µM)
CC1(C)CC(=O)C2=C(C1)Nc1c(ccc3ccccc13)C2c1ccc(Cl)cc1 (centres undefined)	inactive	62.5 (≈ 161 µM)	15.6 (≈ 40.2 µM)	9	31.2 (≈ 80.4 µM)	17	–	9	11	31.2 (≈ 80.4 µM)	13	10	15.6 (≈ 40.2 µM)	inactive	62.5 (≈ 161 µM)	125 (≈ 322 µM)	–	MIC (Pseudomonas aeruginosa [13]): 62.5 µg/mL (≈ 161 µM); MIC (Staphylococcus): 125 µg/mL (≈ 322 µM); zone of inhibition at 1000 µg/disc (Pseudomonas aeruginosa [5]): 9 mm; MIC (Proteus vulgaris): 62.5 µg/mL (≈ 161 µM)
O=C1CCCC2=C1C(c1ccccc1Cl)c1ccc3ccccc3c1N2 (centres undefined)	inactive	–	3.9 (≈ 10.8 µM)	9	–	10	inactive	–	–	62.5 (≈ 174 µM)	16	10	–	inactive	125 (≈ 347 µM)	62.5 (≈ 174 µM)	–	diameter of the inhibition zone (DIZ) (Salmonella typhimurium [6]): inactive; diameter of the inhibition zone (DIZ) (Klebsiella aerogenes [7]): inactive
CC1(C)CC(=O)C2=C(C1)Nc1c(ccc3ccccc13)C2c1ccccc1 (centres undefined)	inactive	–	31.2 (≈ 88.3 µM)	8	62.5 (≈ 177 µM)	10	inactive	9	–	31.2 (≈ 88.3 µM)	12	11	31.2 (≈ 88.3 µM)	inactive	–	62.5 (≈ 177 µM)	–	diameter of the inhibition zone (DIZ) (Klebsiella aerogenes [7]): inactive
CC1(C)CC(=O)C2=C(C1)Nc1c(ccc3ccccc13)C2c1ccccc1Cl (centres undefined)	inactive	125 (≈ 322 µM)	15.6 (≈ 40.2 µM)	9	31.2 (≈ 80.4 µM)	10	inactive	10	9	62.5 (≈ 161 µM)	13	8	31.2 (≈ 80.4 µM)	inactive	–	125 (≈ 322 µM)	125 (≈ 322 µM)	–
CC1(C)CC(=O)C2=C(C1)Nc1c(ccc3ccccc13)C2c1cccc(Cl)c1 (centres undefined)	inactive	125 (≈ 322 µM)	62.5 (≈ 161 µM)	9	62.5 (≈ 161 µM)	12	inactive	8	9	62.5 (≈ 161 µM)	9	9	62.5 (≈ 161 µM)	inactive	125 (≈ 322 µM)	62.5 (≈ 161 µM)	125 (≈ 322 µM)	MIC (Penicillium chrysogenum): 62.5 µg/mL (≈ 161 µM)
